By half-life is commonly meant the time in which the quantity being followed falls by half.

Experimental findings from ChEMBL document CHEMBL1127427, “Effect of molecular manipulation on the estrogenic activity of a brain-targeting estradiol chemical delivery system” (J Med Chem, 1994) are described below.

The subject of data set [1] is Rattus norvegicus. Kind of data set: Compound is evaluated for effect on serum estradiol, 14 days subsequent to a single intravenous dose determined by means of a radioimmunoassay. The format is functional, organism-based. In a few lines: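 Adult male Sprague-Dawley rats (175–200 g), conscious and restrained, given a single tail-vein iv injection of 0.025 mmol/kg (equal to 5 mg/kg E2-CDS) or DMSO vehicle (0.5 mL/kg). Serum taken at day 14. Estradiol measured in duplicate by Coat-a-Count RIA. Antibody cross-reactivity with E2-Q+ <0.1%; detection limit 10 pg/mL. Mean ± SEM.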

A short description of data set [2]: Compound was evaluated for oxidation rate constant in liver homogenate. To be noted: tissue homogenate. It counts as ADME, tissue-based. In a few lines:
(§1)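 Male Sprague-Dawley rats were PBS-perfused and their organs homogenized in PBS: brain 2% w/v, liver 1.0% w/v. Compound loss followed by the fall in 360 nm absorbance. Pseudo-first-order rate constant taken from log(A360) versus time. Triplicate runs; half-life given as mean ± SEM.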

For data set [3], the species on record is Rattus norvegicus. Kind of data set: Compound was tested in male rats for its effect on the seminal vesicle weight. It counts as functional. Details: concentration or dose not given beside the values. In a few lines: (§2)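 Adult male Sprague-Dawley rats (175–200 g) received a single iv tail-vein dose of 0.025 mmol/kg (equal to 5 mg/kg E2-CDS) or DMSO vehicle (0.5 mL/kg). Weighed daily for 14 days. Euthanized at day 14; organ excised and weighed. Expressed as mg per 100 g body weight, mean ± SEM, n=6.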

The species entered for data set [4] is Rattus norvegicus. Kind of data set: Compound is tested in male rats for its effect on the prostate weight. It counts as functional, Prostate gland. Also on record: concentration or dose not given beside the values. Put shortly:
as §2

For data set [5], the species on record is Rattus norvegicus. Kind of data set: Compound is tested in male rats for its effect on the pituitary weight. The format is functional. Also on record: concentration or dose not given beside the values. In a few lines:
as §2

Data set [6] is described as follows: Compound was evaluated for first order half-life in brain homogenate. The format is ADME, tissue-based. In a few lines: as §1
Data set [7] can be described thus: Compound was evaluated for first order half-life in liver homogenate. The format is ADME, tissue-based. Put shortly:
as §1

Data set [8] in a line: Compound was evaluated for oxidation rate constant in brain homogenate. The format is ADME, tissue-based. Put shortly:
as §1

Structures are written as SMILES.

`CCCCCCN1C=CCC(C(=O)O[C@H]2CC[C@H]3[C@@H]4CCc5cc(O)ccc5[C@H]4CC[C@]23C)=C1` displayed a Concentration in data set [1] of 37.4 pg/mL. For the same compound, the k in data set [2] was found to be 0.0123 min⁻¹; in data set [8], 0.00268 min⁻¹. The Activity in data set [3] is reported as 95.66%; in data set [4], 66.26%; in data set [5], 5.28%. Further, the half-life in data set [6] stood at 4.32 h; in data set [7] it was 0.933 h.

For the compound `CC(C)N1C=CCC(C(=O)O[C@H]2CC[C@H]3[C@@H]4CCc5cc(O)ccc5[C@H]4CC[C@]23C)=C1`, the Concentration in data set [1] came to 43.6 pg/mL. Further, the k is 0.0263 min⁻¹ in data set [2] and 0.0058 min⁻¹ in data set [8]. Besides, the Activity is recorded as 104.62% in data set [3], 68.64% in data set [4] and 4.86% in data set [5]. For the same compound, the results for the half-life in data set [6] and in data set [7] were 2 h and 0.433 h, respectively.

`C[C@]12CC[C@@H]3c4ccc(O)cc4CC[C@H]3[C@@H]1CC[C@@H]2OC(=O)C1=CN(Cc2ccccc2)C=CC1` showed a Concentration in data set [1] of 42 pg/mL. For the same compound, the figures for the k in data set [2] and in data set [8] were 0.00892 min⁻¹ and 0.00238 min⁻¹, respectively. The Activity is 97.43% in data set [3], 67.38% in data set [4] and 4.86% in data set [5]. For the same compound, the figures for the half-life in data set [6] and in data set [7] were 4.8 h and 1.32 h, respectively.

`CCCN1C=CCC(C(=O)O[C@H]2CC[C@H]3[C@@H]4CCc5cc(O)ccc5[C@H]4CC[C@]23C)=C1` returned a Concentration in data set [1] of 42.9 pg/mL. Also, the results for the k in data set [2] and in data set [8] were 0.0153 min⁻¹ and 0.00736 min⁻¹, respectively. Also, the results for the Activity in data set [3], in data set [4] and in data set [5] were 85.97%, 46.4% and 5.32%, respectively. Moreover, the half-life was 1.57 h in data set [6] and 0.867 h in data set [7].

In data set [1], `C[C@]12CC[C@@H]3c4ccc(O)cc4CC[C@H]3[C@@H]1CC[C@@H]2O` [ESTRADIOL] yielded a Concentration of 22.2 pg/mL. In addition, the Activity in data set [3] worked out at 107.36%; in data set [4] it was 62.26%; in data set [5] it was 3.88%.

In the case of `C[C@]12CC[C@@H]3c4ccc(O)cc4CC[C@H]3[C@@H]1CC[C@@H]2OC(=O)C1=CN(CC2CC2)C=CC1`, the Concentration in data set [1] is 40.4 pg/mL. Also, the k is 0.0183 min⁻¹ in data set [2] and 0.00611 min⁻¹ in data set [8]. Further, the results for the Activity in data set [3], in data set [4] and in data set [5] were 97.29%, 54.31% and 4.4%, respectively. For the same compound, the half-life came to 1.9 h in data set [6] and 0.633 h in data set [7].

For `CCN1C=CCC(C(=O)O[C@H]2CC[C@H]3[C@@H]4CCc5cc(O)ccc5[C@H]4CC[C@]23C)=C1`, in data set [1], the Concentration came to 37.7 pg/mL. For the same compound, the k in data set [2] was determined as 0.0323 min⁻¹; in data set [8], 0.00353 min⁻¹. Also, the Activity is 70.75% in data set [3], 32.06% in data set [4] and 6.17% in data set [5]. Further, the figures for the half-life in data set [6] and in data set [7] were 3.3 h and 0.367 h, respectively.

`C[C@]12CC[C@@H]3c4ccc(O)cc4CC[C@H]3[C@@H]1CC[C@@H]2OC(=O)C1=CN(CCCO)C=CC1` registered a Concentration in data set [1] of 44.3 pg/mL. Further, the k in data set [2] amounted to 0.0242 min⁻¹; in data set [8], 0.00567 min⁻¹. Moreover, the Activity came out at 106.49% in data set [3], 75.22% in data set [4] and 4.6% in data set [5]. Further, the half-life worked out at 2.05 h in data set [6] and 0.483 h in data set [7].

Take `CN1C=CCC(C(=O)O[C@H]2CC[C@H]3[C@@H]4CCc5cc(O)ccc5[C@H]4CC[C@]23C)=C1`: the Concentration in data set [1] was 53 pg/mL. In addition, the k amounted to 0.0815 min⁻¹ in data set [2] and 0.00577 min⁻¹ in data set [8]. Further, the Activity in data set [3] turned out to be 68.15%; in data set [4], 35.75%; in data set [5], 6.46%. Besides, the half-life worked out at 2.02 h in data set [6] and 0.533 h in data set [7].
